Test results taken from ChEMBL document CHEMBL1145079, “Receptor-mediated targeting of a photosensitizer by its conjugation to gonadotropin-releasing hormone analogues” (J Med Chem, 2003).

Legend:
Format in all cases: functional
[1] = system: Rattus norvegicus; test: Serum LH releasing potency in vivo after intraperitoneal administration in rats at 10 h
Outline: (§1)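 Blood was drawn by cardiac puncture under light ether anaesthesia at each time point. Serum LH was measured by double-antibody RIA against the LH-RP-3 reference, with three dilutions per serum. Values are mean ± SEM of five rats per group; the experiment was repeated twice more.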

[2] = system: Rattus norvegicus; test: Serum LH releasing potency in vivo after intraperitoneal administration in rats at 24 h; outline: as §1
[3] = system: Rattus norvegicus; test: Serum LH releasing potency in vivo after intraperitoneal administration in rats at 3 h; outline: as §1
[4] = system: Rattus norvegicus; test: Serum LH releasing potency in vivo after intraperitoneal administration in rats at 6 h; outline: as §1
[5] = system: Rattus norvegicus; test: Serum LH releasing potency in vivo after intraperitoneal administration in rats at 0 h; outline: as §1
[6] = system: Rattus norvegicus; test: Serum LH releasing potency in vivo after intraperitoneal administration in rats at 1.5 h; outline: as §1
[7] = species: Rattus norvegicus; test: LH releasing activity in rat
Outline: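 Fifteen-week-old female Wistar-derived rats (220–250 g), given 2 nmol/rat ip in 0.5 mL PBS. Blood drawn by cardiac puncture under light ether anesthesia at set times (1.5–24 h). Serum LH measured by double-antibody RIA at three dilutions per sample. Five rats per group; mean ± SEM.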

| SMILES | Activity [1] | Activity [2] | Activity [3] | Activity [4] | Activity [5] | Activity [6] | ED50 [7] |
| --- | --- | --- | --- | --- | --- | --- | --- |
| CC(C)C[C@H](NC(=O)[C@H](CCCCN)NC(=O)[C@H](Cc1ccc(O)cc1)NC(=O)[C@H](CO)NC(=O)[C@H](Cc1c[nH]c2ccccc12)NC(=O)[C@H](Cc1c[nH]cn1)NC(=O)[C@@H]1CCC(=O)N1)C(=O)N[C@@H](CCCN=C(N)N)C(=O)N1CCC[C@H]1C(=O)NCC(N)=O | 1.12 ng/mL | 0.34 ng/mL | 21.92 ng/mL | 2.94 ng/mL | 0.53 ng/mL | 72.5 ng/mL | – |
| C=CC1=C(C)c2cc3[nH]c(cc4nc(cc5[nH]c(cc1n2)c(C)c5CCC(=O)O)C(CCC(=O)NCCCC[C@@H](NC(=O)[C@H](Cc1ccc(O)cc1)NC(=O)[C@H](CO)NC(=O)[C@@H](Cc1c[nH]c2ccccc12)NC(=O)[C@@H](Cc1ccccc1)NC(=O)[C@H]1CCC(=O)N1)C(=O)N[C@@H](CC(C)C)C(=O)N[C@@H](CCCN=C(N)N)C(=O)N1CCC[C@H]1C(=O)NCC(N)=O)=C4C)c(C)c3C=C | – | – | – | – | – | – | 1800 nM |
| C=CC1=C(C)c2cc3[nH]c(cc4nc(cc5[nH]c(cc1n2)c(C)c5CCC(=O)O)C(CCC(=O)NCCCC[C@@H](NC(=O)[C@H](Cc1ccc(O)cc1)NC(=O)[C@H](CO)NC(=O)[C@H](Cc1c[nH]c2ccccc12)NC(=O)[C@H](Cc1c[nH]cn1)NC(=O)[C@@H]1CCC(=O)N1)C(=O)N[C@@H](CC(C)C)C(=O)N[C@@H](CCCN=C(N)N)C(=O)N1CCC[C@H]1C(=O)NCC(N)=O)=C4C)c(C)c3C=C | 2.9 ng/mL | 0.88 ng/mL | 11.57 ng/mL | 8.1 ng/mL | 0.53 ng/mL | 10.64 ng/mL | – |
